Data set [1] can be described thus: Drug localization in golgi apparatus of rat NRK cells after 10 mins by immunofluorescence microscopy. It is filed as ADME, cell-based. The method, boiled down:
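Live NRK cells incubated with fluorescent probe for 10 min and imaged for Golgi-like perinuclear staining. For colocalization, cells were mildly fixed (2% formaldehyde, 90 s), immunostained for mannosidase II, then given probe at 25 μM for 30 min before mounting. Coumarin read at excitation 370 nm, emission 460 nm.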

In data set [2] the test system is NRK. In words: Golgi-disturbing activity in golgi apparatus of rat NRK cells assessed as golgi vesiculation after 60 mins by Hoechst 3342 staining-based immunofluorescence microscopy. It is filed as functional, cell-based. In a few lines:
(§1)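 NRK cells grown in alpha MEM with 10% FCS, 2 mM glutamine and 25 mM Hepes pH 7.4 on coated coverslips. Compound at 30 µM working concentration (DMSO vehicle control) for 60 min at 37 °C. Cells then immunostained for mannosidase II with Alexa 594 secondary and Hoechst for nuclei, and scored by fluorescence microscopy at 60×.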

The test system of data set [3] is NRK. Put plainly: Golgi-disturbing activity in golgi apparatus of rat NRK cells assessed as reversible golgi vesiculation after 60 mins by Hoechst 3342 staining-based immunofluorescence microscopy. It is filed as functional, cell-based. In a few lines: (§2)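 After 1 h compound exposure (30 µM, 37 °C), NRK cells were either fixed directly or washed four times with PBS and kept in fresh complete medium at 37 °C (90 min per methods) before mannosidase II/Hoechst immunofluorescence to judge recovery of Golgi structure.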

Data set [4] has as its system NRK. Put plainly: Golgi-disturbing activity in golgi apparatus of rat NRK cells assessed as fusion of golgi membrane fusion with endoplasmic reticulum at 7 uM after 60 mins by Hoechst 3342 staining-based immunofluorescence microscopy. It is filed as functional, cell-based. The method, boiled down:
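Agent applied for 60 min at 37 °C, with a DMSO control. Golgi read by immunofluorescence: rabbit mannosidase II primary, Alexa Fluor 594 secondary, Hoechst DNA stain, 60× fluorescence microscopy.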

The test system of data set [5] is NRK. In words: Golgi-disturbing activity in golgi apparatus of rat NRK cells assessed as enhancement of nocodazole-induced golgi fragmentation after 60 mins by Hoechst 3342 staining-based immunofluorescence microscopy. It is filed as functional, cell-based. The method, boiled down:
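NRK cells were pretreated with nocodazole (30 µM) for 60 min, then given compound for a further 60 min. Golgi was visualized by mannosidase II immunofluorescence with Hoechst nuclear stain.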

For data set [6], the system named is NRK. In words: Golgi-disturbing activity in golgi apparatus of rat NRK cells assessed as golgi fragmentation after 60 mins by Hoechst 3342 staining-based immunofluorescence microscopy in presence of PKD inhibitor H89. It is filed as functional, cell-based. In a few lines: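 NRK cells were pretreated with H-89 (20 µM) for 30 min, then incubated with compound for 1 h at 37 °C. Golgi was read by mannosidase II immunofluorescence with Hoechst counterstain.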

Data set [7] deals with NRK. Put plainly: Golgi-disturbing activity in golgi apparatus of rat NRK cells assessed as transport of GFP-fused VSV G protein from endoplasmic reticulum to golgi after 60 mins by protein transport assay. It is filed as functional, cell-based. The method, boiled down:
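NRK cells were transfected with tsO45 VSV-G-GFP using FuGene 6 and held at 40 °C for 20 h to arrest VSV-G in the ER. They were treated with compound (30 µM working) or DMSO for 1 h, then moved to 20 °C for 2 h with cycloheximide. VSV-G entry into the Golgi was judged by fluorescence microscopy against the Golgi marker.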

The subject of data set [8] is NRK. In words: Golgi-disturbing activity in golgi apparatus of rat NRK cells assessed as transport of GFP-fused VSV G protein from fragmented golgi to plasma membrane after 60 mins by protein transport assay. It is filed as functional, cell-based. The method, boiled down: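 After transfection with tsO45 VSV-G-GFP, NRK cells were held at 40 °C for 20 h, then at 20 °C for 2 h with cycloheximide to hold VSV-G in the Golgi. Cells were then incubated with compound (30 µM working) or DMSO and shifted to 32 °C for 1 h. Arrival at the plasma membrane was imaged by fluorescence microscopy.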

Data set [9] relates to NRK. Put plainly: Golgi-disturbing activity in golgi apparatus of rat NRK cells assessed as microtubule depolymerization-associated golgi fragmentation after 60 mins by Hoechst 3342 staining-based immunofluorescence microscopy.
In data set [10] the test system is NRK. Put plainly: Golgi-disturbing activity in golgi apparatus of rat NRK cells assessed as partial golgi vesiculation after 60 mins by Hoechst 3342 staining-based immunofluorescence microscopy. It is filed as functional, cell-based. The method, boiled down: as §1
For data set [11], the system named is NRK. Put plainly: Golgi-disturbing activity in golgi apparatus of rat NRK cells assessed as reversible golgi fragmentation after 60 mins by Hoechst 3342 staining-based immunofluorescence microscopy. It is filed as functional, cell-based. In a few lines: as §2
The subject of data set [12] is NRK. Put plainly: Golgi-disturbing activity in golgi apparatus of rat NRK cells assessed as golgi fragmentation after 60 mins by Hoechst 3342 staining-based immunofluorescence microscopy. It is filed as functional. In a few lines:
as §1

The subject of data set [13] is NRK. Put plainly: Golgi-disturbing activity in golgi apparatus of rat NRK cells assessed as golgi fragmentation measured after 60 mins following drug washout by Hoechst 3342 staining-based immunofluorescence microscopy. It is filed as functional, cell-based.
The test system of data set [14] is NRK. In words: Golgi-disturbing activity in golgi apparatus of rat NRK cells assessed as complete golgi vesiculation without fusion with endoplasmic reticulum at 30 uM after 60 mins by Hoechst 3342 staining-based immunofluorescence microscopy. It is filed as functional, cell-based. The method, boiled down:
as §1

Data set [15] concerns NRK. In words: Golgi-disturbing activity in golgi apparatus of rat NRK cells assessed as irreversible golgi fragmentation after 60 mins by Hoechst 3342 staining-based immunofluorescence microscopy. It is filed as functional, cell-based. The method, boiled down: as §2
The subject of data set [16] is NRK. Put plainly: Golgi-disturbing activity in golgi apparatus of rat NRK cells assessed as microtubule depolymerization-associated golgi fragmentation at 30 uM after 60 mins by Hoechst 3342 staining-based immunofluorescence microscopy. It is filed as functional, cell-based. In a few lines: as §1

Drawing on ChEMBL document CHEMBL1157652, “Chemical biology studies on norrisolide” (Bioorg Med Chem, 2010), this text covers Drug uptake and Activity for 14 molecules.

Calls of active or inactive are those of the source. The calls are words filed in the database; no cut-off is given here.

Turning to `CN(C)c1ccc2c(CC(=O)NCC#Cc3cc(C(=O)O[C@H]4CC[C@H]5C(C)(C)CCC[C@]45C)c(OCC4CC4)cc3OCC3CC3)cc(=O)oc2c1`, the Drug uptake entry in data set [1] is reported as “Active”. Further, the result in the data set on NRK [2] and in the data set on NRK [3] was Active.

Take `C[C@H]1CCC/C=C/[C@@H]2C[C@H](O)C[C@H]2[C@H](O)/C=C/C(=O)O1`: the outcome with NRK [4] was Active.

With `C=C([C@@H]1[C@@H](OC(C)=O)O[C@@H]2OC(=O)C[C@@H]21)[C@H]1CC[C@H]2C(C)(C)CCC[C@]12C`, the outcome with NRK [5], with NRK [6], in the data set with NRK [8] and in the data set with NRK [9] was Active. Also, in the data set with NRK [7], the result was inactive.

On to `C=C([C@H]1[C@H]2CC(=O)O[C@H]2O[C@@H]1CO)[C@H]1CC[C@H]2C(C)(C)CCC[C@]12C`, for which the outcome in the data set on NRK [10] and in the data set on NRK [11] was Active.

Regarding `C=C([C@H]1[C@H]2CC(=O)O[C@H]2O[C@@H]1COC(=O)Cc1cc(=O)oc2cc(N(C)C)ccc12)[C@H]1CC[C@H]2C(C)(C)CCC[C@]12C`, the result in the data set with NRK [12] was Active. For the same molecule, in data set [1], the Drug uptake result was “Active”.

For `COc1ccc(C(=O)O[C@H]2CC[C@H]3C(C)(C)CCC[C@]23C)c(OC)c1`, the outcome in the data set on NRK [11] and in the data set with NRK [2] was Active.

Take `C=C([C@H]1[C@H]2CC(=O)O[C@H]2O[C@@H]1C(C)=O)C(C)(C)C`: the outcome in the data set on NRK [10], in the data set with NRK [11] and in the data set with NRK [13] was inactive.

For the molecule `C=C([C@H]1[C@H]2CC(=O)O[C@H]2O[C@@H]1C(C)=O)[C@H]1CC[C@H]2C(C)(C)CCC[C@]12C`, the result in the data set on NRK [10] and in the data set on NRK [11] was Active.

In the case of `C=C([C@@H]1[C@@H](OC(C)=O)O[C@@H]2OC(=O)C[C@@H]21)C(C)(C)C`, the result with NRK [10], with NRK [11] and with NRK [13] was inactive.

As to `C=C1CCC[C@H]2[C@](C)(CC3=C(O)C(=O)C=C(OC)C3=O)[C@@H](C)CC[C@]12C`, the outcome with NRK [14], in the data set with NRK [15] and with NRK [12] was Active. Further, in the data set on NRK [6], the result was inactive.

As to `CC(=O)[C@H]1O[C@@H]2OC(=O)C[C@@H]2[C@H]1OCc1ccccc1`, the outcome in the data set on NRK [10], in the data set on NRK [11] and with NRK [13] was inactive.

On to `CC(=O)O[C@H]1O[C@@H]2OC(=O)C[C@@H]2[C@H]1OCc1ccccc1`, for which the result in the data set on NRK [10], with NRK [11] and with NRK [13] was inactive.

On to `COC(=O)Nc1nc2cc(C(=O)c3cccs3)ccc2[nH]1`, for which the outcome with NRK [16] was Active.

For the molecule `CC1(C)CCC[C@]2(C)[C@@H](OC(=O)c3ccc(OCC4CC4)cc3OCC3CC3)CC[C@@H]12`, the outcome in the data set with NRK [13] and in the data set with NRK [2] was Active.
